Calls of active or inactive are those of the source. No cut-off for these calls is given here.
Assays:
Escherichia coli [1] = assay: Antibacterial activity against Escherichia coli infected in New Zealand white rabbit assessed as inhibition of bacterial colonization in ileum at 20 mg/kg administered 3 hrs post-bacterial challenge; format: functional, organism-based; parameters: dose 20 mg/kg
[2] = molecular target: Beta-1 adrenergic receptor (Homo sapiens) (UniProt P08588); assay: Effect on dobutamine-induced human beta-1-adrenergic receptor activation expressed in HEK293 cells assessed as cAMP release at 5 uM; format: functional, cell-based
Sequence of Beta-1 adrenergic receptor (Homo sapiens) (P08588 whole entry, looked up): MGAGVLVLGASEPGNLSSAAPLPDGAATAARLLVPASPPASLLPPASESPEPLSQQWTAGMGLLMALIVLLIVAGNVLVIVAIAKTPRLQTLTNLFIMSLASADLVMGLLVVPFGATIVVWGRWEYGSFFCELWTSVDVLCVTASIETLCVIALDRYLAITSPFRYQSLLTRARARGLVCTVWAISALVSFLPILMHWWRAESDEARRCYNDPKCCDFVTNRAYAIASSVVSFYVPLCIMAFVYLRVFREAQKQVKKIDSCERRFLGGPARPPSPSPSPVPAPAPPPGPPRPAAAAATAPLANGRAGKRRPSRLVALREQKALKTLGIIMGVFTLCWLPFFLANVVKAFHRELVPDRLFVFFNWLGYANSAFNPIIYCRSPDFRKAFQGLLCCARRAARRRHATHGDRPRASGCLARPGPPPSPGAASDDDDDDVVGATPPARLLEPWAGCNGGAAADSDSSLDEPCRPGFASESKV
Procedure, shortened: (§1)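 HEK293 cells carried an EPAC-based cAMP BRET reporter. The agonist for β1 (exogenous) was 1 nM dobutamine, for β2 (endogenous) 100 nM terbutaline, and for β3 (exogenous) 10 nM BRL37344. Each agonist was given alone or with 5 μM compound. Live-cell cAMP was read as triplicate means, representative of 3 experiments.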

Salmonella typhimurium [3] = assay: Antibacterial activity against Salmonella Typhimurium SL1344 infected in 129x1/SvJ mouse assessed as reduction of bacterial CFU in spleen at 20 mg/kg, po after 48 hrs relative to control; format: functional
Mus musculus [4] = assay: Toxicity in CD1 mouse assessed as phosphate levels at 20 mg/kg, po administered daily once for 5 days measured 3 days after final dose; format: organism-based; parameters: dose 20 mg/kg, route oral; conditions: in vivo, 72 h
Procedure, shortened: (§2)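 Female CD-1 mice (~22 g), three per group, given 20 mg/kg by oral gavage once daily for 5 days. Vehicle-only mice served as controls. Animals were weighed and observed daily. Three days after the last dose they were weighed and sacrificed. Blood was taken for chemistry and complete blood counts, and organs were weighed.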

Escherichia coli [5] = assay: Bacteriostatic activity against Escherichia coli 8624 at 1 uM in presence of epinephrine; format: functional, organism-based
[6] = molecular target: Beta-2 adrenergic receptor (Homo sapiens) (UniProt P07550); assay: Effect on terbulaline-induced human beta-2-adrenergic receptor activation expressed in HEK293 cells assessed as cAMP release at 5 uM; format: functional, cell-based; procedure, shortened: as §1
Sequence of Beta-2 adrenergic receptor (Homo sapiens) (P07550 whole entry, looked up): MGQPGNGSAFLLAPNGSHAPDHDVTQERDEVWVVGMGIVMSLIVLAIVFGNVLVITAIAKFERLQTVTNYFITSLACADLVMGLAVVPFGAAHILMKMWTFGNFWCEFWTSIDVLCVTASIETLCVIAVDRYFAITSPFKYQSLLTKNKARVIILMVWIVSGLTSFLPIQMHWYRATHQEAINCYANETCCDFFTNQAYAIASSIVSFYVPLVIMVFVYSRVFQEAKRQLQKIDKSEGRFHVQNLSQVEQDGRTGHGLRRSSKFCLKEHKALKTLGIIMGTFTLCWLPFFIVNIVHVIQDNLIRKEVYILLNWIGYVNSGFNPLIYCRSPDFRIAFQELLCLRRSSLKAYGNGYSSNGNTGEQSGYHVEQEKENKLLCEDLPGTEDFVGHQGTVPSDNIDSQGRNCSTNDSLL

Escherichia coli [7] = assay: Inhibition of epinephrine-induced EspA protein secretion in Escherichia coli 8624 at 5 nM by Western blot; format: functional, organism-based
Procedure, shortened: (§3)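 Secreted proteins in cell-free supernatant were TCA-precipitated and immunoblotted with rabbit polyclonal anti-EspA and anti-EspB, with ECL detection.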

Mus musculus [8] = assay: Toxicity in C3H HeN mouse at 20 mg/kg, po administered as single dose; format: organism-based; parameters: dose 20 mg/kg, route oral; conditions: in vivo
Mus musculus [9] = assay: Toxicity in CD1 mouse assessed as lymphocyte counts at 20 mg/kg, po administered daily once for 5 days measured 3 days after final dose; format: organism-based; parameters: dose 20 mg/kg, route oral; conditions: in vivo, 72 h; procedure, shortened: as §2
Mus musculus [10] = assay: Toxicity in CD1 mouse assessed as mean corpuscular volume at 20 mg/kg, po administered daily once for 5 days measured 3 days after final dose; format: organism-based; parameters: dose 20 mg/kg, route oral; conditions: in vivo, 72 h; procedure, shortened: as §2
[11] = Terminal half life in CD1 mouse at 20 mg/kg, po; format: ADME, organism-based; parameters: dose 20 mg/kg, route oral; conditions: in vivo, read-out: beta t1/2
Procedure, shortened: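 Terminal cardiac bleeds were taken in groups of three at set times. Plasma was acetonitrile-precipitated with internal standard and analysed by LC/MS/MS against a spiked-plasma standard curve. Parameters came from noncompartmental analysis.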

Mus musculus [12] = assay: Toxicity in CD1 mouse assessed as alkaline phosphatase levels at 20 mg/kg, po administered daily once for 5 days measured 3 days after final dose; format: organism-based; parameters: dose 20 mg/kg, route oral; conditions: in vivo, 72 h
Mus musculus [13] = assay: Toxicity in CD1 mouse assessed as change in thymus weight at 20 mg/kg, po administered daily once for 5 days measured 3 days after final dose; format: organism-based; parameters: dose 20 mg/kg, route oral; conditions: in vivo; procedure, shortened: as §2
Mus musculus [14] = assay: Toxicity in CD1 mouse assessed as change in heart weight at 20 mg/kg, po administered daily once for 5 days measured 3 days after final dose; format: organism-based; parameters: dose 20 mg/kg, route oral; conditions: in vivo; procedure, shortened: as §2
[15] = test system: Francisella tularensis subsp. tularensis SCHU S4; assay: Bacteriostatic activity against Francisella tularensis SCHU S4 at 1 uM; format: functional, organism-based
Escherichia coli [16] = assay: Inhibition of epinephrine-induced EspB protein secretion in Escherichia coli 8624 at 5 nM by Western blot; format: functional, organism-based; procedure, shortened: as §3
Mus musculus [17] = assay: Toxicity in CD1 mouse assessed as red cell distribution width at 20 mg/kg, po administered daily once for 5 days measured 3 days after final dose; format: organism-based; parameters: dose 20 mg/kg, route oral; conditions: in vivo, 72 h; procedure, shortened: as §2
Escherichia coli [18] = assay: Bactericidal activity against Escherichia coli 8624 at 1 uM in presence of epinephrine; format: functional, organism-based
Mus musculus [19] = assay: Toxicity in CD1 mouse assessed as basophil counts at 20 mg/kg, po administered daily once for 5 days measured 3 days after final dose; format: organism-based; parameters: dose 20 mg/kg, route oral; conditions: in vivo, 72 h; procedure, shortened: as §2
[20] = molecular target: Beta-1 adrenergic receptor (Homo sapiens) (UniProt P08588); assay: Activation of human beta-1-adrenergic receptor expressed in HEK293 cells assessed as cAMP release at 5 uM; format: functional, cell-based
Procedure, shortened: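 Live HEK293 cells carried an EPAC-based cAMP BRET reporter and expressed endogenous β2 or exogenous β1 or β3 adrenergic receptors. Cells were exposed to test compound alone at 5 μM. Values are means of triplicates, representative of 3 experiments.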

Salmonella typhimurium [21] = assay: Antibacterial activity against Salmonella Typhimurium SL1344 infected in 129x1/SvJ mouse assessed as survival at 20 mg/kg, po administered 3 hrs pre and 3 hrs post-bacterial challenge measured after 24 hrs; format: functional
Procedure, shortened: (§4)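 Female 129x1/SvJ mice, 7–9 weeks old, were infected intraperitoneally with 10^8 cfu S. typhimurium SL1344. The test agent was given orally at 20 mg/kg in 5% DMSO/23% PEG400/70% Na bicarbonate pH 9/2% Tween 80, 3 h before and 3 h after infection. Controls were drug alone and infection alone. Groups of 10 mice were used and the experiment was repeated twice. Morbidity and death were recorded daily, and survivors were euthanized at day 12.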

Escherichia coli [22] = assay: Inhibition of AI3-induced Qsec-dependent virulence gene stx2A expression in Escherichia coli at 5 pM by quantitative real-time PCR; format: functional, organism-based
Mus musculus [23] = assay: Toxicity in CD1 mouse assessed as change in body weight at 20 mg/kg, po administered daily once for 5 days measured 3 days after final dose; format: organism-based; parameters: dose 20 mg/kg, route oral; conditions: in vivo, 72 h; procedure, shortened: as §2
Mus musculus [24] = assay: Toxicity in CD1 mouse assessed as change in kidney weight at 20 mg/kg, po administered daily once for 5 days measured 3 days after final dose; format: organism-based; parameters: dose 20 mg/kg, route oral; conditions: in vivo, 72 h; procedure, shortened: as §2
[25] = test system: Francisella tularensis subsp. tularensis SCHU S4; assay: Inhibition of virulence gene pdpA expression in Francisella tularensis SCHU S4 at 5 pM by quantitative real-time PCR; format: functional, organism-based
Mus musculus [26] = assay: Toxicity in CD1 mouse assessed as change in spleen weight at 20 mg/kg, po administered daily once for 5 days measured 3 days after final dose; format: organism-based; parameters: dose 20 mg/kg, route oral; conditions: in vivo, 72 h; procedure, shortened: as §2
Escherichia coli [27] = assay: Antibacterial activity against Escherichia coli infected in New Zealand white rabbit assessed as inhibition of bacterial colonization in ileum at 20 mg/kg administered 24 hrs post-bacterial challenge; format: functional, organism-based; parameters: dose 20 mg/kg
[28] = AUC in CD1 mouse at 10 mg/kg, iv administered as bolus dose; format: ADME, organism-based; parameters: dose 10 mg/kg, route intravenous; conditions: plasma
Procedure, shortened: (§5)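 Groups of three were bled terminally by cardiac puncture at set times. Plasma was acetonitrile-precipitated with internal standard and quantified by electrospray LC/MS/MS against a plasma standard curve (10-1000 ng/ml). Noncompartmental analysis was used.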

Mus musculus [29] = assay: Toxicity in CD1 mouse assessed as eosinophil counts at 20 mg/kg, po administered daily once for 5 days measured 3 days after final dose; format: organism-based; parameters: dose 20 mg/kg, route oral; conditions: in vivo, 72 h; procedure, shortened: as §2
Mus musculus [30] = assay: Toxicity in CD1 mouse assessed as creatinine levels at 20 mg/kg, po administered daily once for 5 days measured 3 days after final dose; format: organism-based; parameters: dose 20 mg/kg, route oral; conditions: in vivo, 72 h; procedure, shortened: as §2
[31] = Clearance in CD1 mouse at 20 mg/kg, iv administered as bolus dose; format: ADME, organism-based; parameters: dose 20 mg/kg, route intravenous; conditions: in vivo; procedure, shortened: as §5
Salmonella typhimurium [32] = assay: Antibacterial activity against Salmonella Typhimurium SL1344 infected in 129x1/SvJ mouse assessed as survival at 20 mg/kg, po administered 3 hrs pre and 3 hrs post-bacterial challenge measured after 12 days; format: functional; procedure, shortened: as §4
Escherichia coli [33] = assay: Bacteriostatic activity against Escherichia coli 8624 at 1 uM; format: functional, organism-based

## O=S(=O)(Nc1ccccc1)c1ccc(NC(=S)Nc2ccccc2)cc1
Escherichia coli [1]
  Activity: inactive
[2]
  Activity: inactive
Salmonella typhimurium [3]
  fold change (FC): 10
Mus musculus [4]
  Activity: 11 mg/dL
Escherichia coli [5]
  Activity: inactive
[6]
  Activity: inactive
Escherichia coli [7]
  Activity: Active
Mus musculus [8]
  Activity: Non-toxic
Mus musculus [9]
  Activity: 82%
Mus musculus [10]
  Activity: 51.7 fL
[11]
  half-life: 295 min
Mus musculus [12]
  Activity: 141.3 U/L
Mus musculus [13]
  Activity: Non-toxic
Mus musculus [14]
  Activity: Non-toxic
[15]
  Activity: inactive
Escherichia coli [16]
  Activity: Active
Mus musculus [17]
  Activity: 17.6%
Escherichia coli [18]
  Activity: inactive
Mus musculus [19]
  Activity: 0%
[20]
  Activity: inactive
Salmonella typhimurium [21]
  Activity: 80%
Escherichia coli [22]
  Activity: Active
Mus musculus [23]
  Activity: Non-toxic
Mus musculus [24]
  Activity: Non-toxic
[25]
  Activity: Active
Mus musculus [26]
  Activity: Non-toxic
Escherichia coli [27]
  Activity: inactive
[28]
  AUC: 2400 ng·h/mL
Mus musculus [29]
  Activity: 0.7%
Mus musculus [30]
  Activity: 0.2 mg/dL
[31]
  clearance: 1.48 mL/min
Salmonella typhimurium [32]
  Activity: 20%
Escherichia coli [33]
  Activity: inactive

From ChEMBL document CHEMBL1152867, “Targeting QseC signaling and virulence for antibiotic development” (Science, 2008)
